Data on one compound can be found in ChEMBL document CHEMBL4373710, “DNA Structural Alteration Leading to Antibacterial Properties of 6-Nitroquinoxaline Derivatives” (J Med Chem, 2019).

One data set has as its system Staphylococcus aureus. Description: Antibacterial activity against Staphylococcus aureus MTCC737 measured after 6 hrs by broth microdilution assay. The format is functional. Particulars: MTCC737, 6 h. The method, boiled down: (§1)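 Broth microdilution per CLSI; 5×10^5 cfu/mL bacteria in LB broth; compounds from DMSO stocks, final DMSO under 0.6%, with DMSO control. Plates incubated at the strain's recommended growth temperature and time; growth read as OD600.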

For data set [1], the system named is Staphylococcus epidermidis. Description: Antibacterial activity against Staphylococcus epidermidis MTCC3615 by broth microdilution assay. The format is functional. The method, boiled down:
as §1

A short description of data set [2]: Antibacterial activity against Arthrobacter chlorophenolicus A6MTCC3706 by broth microdilution assay. The format is functional. Particulars: Pseudarthrobacter chlorophenolicus. The procedure, abridged:
as §1

The next data set has as its system Escherichia coli. Description: Antibacterial activity against Escherichia coli MTCC1916 by broth microdilution assay. In kind it is functional. The procedure, abridged: as §1
For a further data set, the system named is Pseudomonas aeruginosa. Put plainly: Antibacterial activity against Pseudomonas aeruginosa MTCC1688 by broth microdilution assay. In kind it is functional. The procedure, abridged: as §1
For the next data set, the system named is HEK293. Description: Cytotoxicity against HEK293 cells measured after 24 hrs by MTT assay. The format is cell-based. Particulars: Homo sapiens, HEK293, 24 h. The method, boiled down:
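HEK 293 cells, 4000/well, seeded overnight in DMEM + 10% FBS at 37°C in CO2; compound dose series for 24 h (final DMSO <0.5%, DMSO-only control). MTT at 1 mg/mL final for 3 h, formazan dissolved in DMSO, absorbance 595 nm; IC50 from triplicate OD data.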

The nature of data set [3]: Binding affinity to pCDNA 3.1 (unknown origin) assessed as DNA unwinding effect up to 6:1 compound to DNA ratio measured after 16 hrs by EtBr staining agarose gel shift assay. The method, boiled down:
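pCDNA3.1 plasmid (amplified in E. coli DH5α), 40 µM, in 50 mM NaP pH 7, 10 mM NaCl, mixed with compound at set compound:DNA base-pair ratios; 16 h at 37°C. Run on 1% agarose at 50 V ~3 h, stained with EtBr 1 µg/mL for 5 min, imaged.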

The subject of data set [4] is Calf thymus DNA. Description: Binding affinity to calf thymus DNA assessed as change in B-DNA structure at 15 to 60 uM by circular dichroism method. The format is nucleic-acid assay. The conditions noted are these: Bos taurus.
For data set [5], the system named is Calf thymus DNA. Description: Binding affinity to calf thymus DNA assessed as appearance of induced CD at 15 to 60 uM by circular dichroism method. In kind it is nucleic-acid assay. The conditions noted are these: Bos taurus.
In a further data set the test system is DNA. Description: Binding affinity to Escherichia coli pBR322 DNA assessed as DNA compaction up to 5:1 compound to DNA ratio by atomic force microscopic analysis. The format is nucleic-acid assay. The method, boiled down:
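Supercoiled pBR322 plasmid treated with compound at [compound]:[DNA bp] ratios from 0.5:1 up to 5:1, imaged by AFM; DNA height measured.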

Data set [6] relates to Calf thymus DNA. Description: Binding affinity to calf thymus DNA by isothermal titration calorimetric analysis. In kind it is nucleic-acid assay. The conditions noted are these: Bos taurus.
Data set [7] in a line: Solubility of the compound in pH 7 phosphate buffer at 100 uM by UV absorption spectra analysis. The format is physicochemical. The conditions noted are these: pH 7, 100 µM.

The source made the active and inactive calls. The calls are words filed in the database; no cut-off is given here.

As to `O=[N+]([O-])c1ccc2nc(NCc3ccc(C(F)(F)F)cc3)c(N3CCCCC3)nc2c1`, the MIC (with Staphylococcus aureus; in data set [1]; in [2]; with Escherichia coli; in the data set on Pseudomonas aeruginosa) was greater than 200 µg/mL throughout. This compound yielded an IC50 with HEK293 greater than 200 µg/mL. Also, the result (in data set [3]; in the data set with Calf thymus DNA [4]; in the data set on Calf thymus DNA [5]; in the data set with DNA; with Calf thymus DNA [6]) was inactive. In addition, the solubility result in data set [7] was “Soluble”.
